Test results taken from ChEMBL document CHEMBL1212832, “Antiprotozoal steroidal saponins from the marine sponge Pandaros acanthifolium” (J Nat Prod, 2010).
Activity calls are given as the source filed them. No cut-off for these calls is given here.

Experiments:
L6 = assay: Cytotoxicity against rat L6 cells after 72 hrs by Alamar blue assay; assay type: cell-based; conditions: l6, 72 h
How it was run: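 4 × 10^4 L6 cells per well in RPMI 1640 with 10% FBS and L-glutamine, exposed 72 h to seven 3-fold dilutions (90–0.12 µg/mL). Resazurin (Alamar Blue) added for 2 h, fluorescence read at ex 536/em 588 nm.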

Leishmania donovani [1] = assay: Antileishmanial activity against Leishmania donovani (MHOM/ET/67/L82) amastigotes after 72 hrs; assay type: functional, organism-based; conditions: MHOM/ET/67/L82, 72 h
Plasmodium falciparum = assay: Antimalarial activity against chloroquine and pyrimethamine-resistant Plasmodium falciparum K1 assessed as inhibition of [3H]hypoxanthine incorporation after 48 hrs by scintillation counting; assay type: functional, organism-based
How it was run: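 K1 strain (chloroquine- and pyrimethamine-resistant) cultured in RPMI 1640 with 5% Albumax II, 0.2% w/v glucose, 0.03% L-glutamine. Two-fold dilution series from DMSO stocks, final DMSO ≤0.25%. 48 h at 37 °C, then 0.1 µCi [3H]-hypoxanthine added and incubated 24 h more. Freeze-stopped at -80 °C, harvested onto glass fiber filters, scintillation counted. IC50 calculated. Chloroquine as standard.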

Trypanosoma cruzi = assay: Trypanocidal activity against trypomastigote form of Trypanosoma cruzi Tulahuen infected in rat L6 cells after 96 hrs; assay type: functional, organism-based; conditions: L6, 96 h
How it was run: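 L6 cells seeded at 2000 per well in RPMI 1640 with 10% FBS, 2 mM L-glutamine; after 24 h, 5000 trypomastigotes of the LacZ-expressing C2C4 line added. After 48 h, medium replaced with seven 3-fold dilutions (90–0.12 µg/mL) for 96 h.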

[2] = system: Trypanosoma brucei rhodesiense; assay: Trypanocidal activity against Trypanosoma brucei rhodesiense STIB 900 after 72 hrs; assay type: functional, organism-based; conditions: STIB 900, 72 h
How it was run: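 Bloodstream forms (10^4 per well) in MEM with 25 mM HEPES, extra glucose, non-essential amino acids, 2-mercaptoethanol, pyruvate and 15% heat-inactivated horse serum; seven 3-fold dilutions from 90 to 0.12 µg/mL, 72 h at 37 °C, 5% CO2. Resazurin added for 2–4 h, fluorescence at ex 536/em 588 nm; melarsoprol as standard.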

[3] = biological target: T1, 3-oxoacyl-acyl-carrier protein reductase (Plasmodium falciparum) (UniProt Q965D6); assay: Inhibition of Plasmodium falciparum recombinant FabG at 20 ug/mL by spectrophotometric analysis
T1 sequence (whole entry): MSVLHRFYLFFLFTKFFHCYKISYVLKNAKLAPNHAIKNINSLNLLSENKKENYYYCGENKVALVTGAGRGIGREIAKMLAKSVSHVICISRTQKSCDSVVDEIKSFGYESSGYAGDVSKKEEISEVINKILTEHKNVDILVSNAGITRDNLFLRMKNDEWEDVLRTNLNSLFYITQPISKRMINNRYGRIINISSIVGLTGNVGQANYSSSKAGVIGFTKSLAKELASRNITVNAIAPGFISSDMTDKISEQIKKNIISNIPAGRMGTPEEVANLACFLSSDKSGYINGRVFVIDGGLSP

[4] = Inhibition of Plasmodium falciparum recombinant FabI at 20 ug/mL by spectrophotometric analysis
[5] = biological target: T2, Fatty acid synthase (Plasmodium falciparum) (UniProt Q965D7); assay: Inhibition of Plasmodium falciparum recombinant FabZ at 20 ug/mL by spectrophotometric analysis
T2 sequence (whole entry): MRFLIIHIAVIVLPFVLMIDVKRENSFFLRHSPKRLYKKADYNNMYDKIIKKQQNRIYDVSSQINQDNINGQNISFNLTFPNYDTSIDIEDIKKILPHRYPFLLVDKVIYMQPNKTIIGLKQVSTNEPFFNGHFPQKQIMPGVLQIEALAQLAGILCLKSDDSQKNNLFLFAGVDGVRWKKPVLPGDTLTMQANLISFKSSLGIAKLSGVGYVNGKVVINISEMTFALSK

Leishmania donovani [6] = assay: Ratio of miltefosine IC50 to compound IC50 for Leishmania donovani (MHOM/ET/67/L82) amastigotes

In the case of CC[C@@H](C(=O)C[C@@H](C)C1=C(O)C(=O)[C@@H]2C3=CC[C@H]4C[C@@H](O[C@@H]5O[C@H](C(=O)OC)[C@@H](O)[C@H](O[C@@H]6OC[C@@H](O)[C@H](O)[C@H]6O)[C@H]5O)CC[C@]4(C)[C@H]3CC[C@]12C)C(C)C [METHYL ESTER PANDAROSIDE G], the Activity (L6) is reported as 0.22 µM, the IC50 (Leishmania donovani [1]) is reported as 0.051 µM and the IC50 (Plasmodium falciparum) is reported as 0.39 µM. For the same compound, the IC50 (Trypanosoma cruzi) was 0.77 µM, the IC50 [2] was 0.038 µM and the Activity [3] was “inactive”. The Activity [4] was “inactive”, the Activity [5] was “inactive” and the “Ratio IC50” value (Leishmania donovani [6]) was 10.
CC[C@@H](C(=O)C[C@@H](C)C1=C(O)C(=O)[C@@H]2[C@@H]3CC[C@H]4C[C@@H](O[C@@H]5O[C@H](C(=O)O)[C@@H](O)[C@H](O[C@@H]6OC[C@@H](O)[C@H](O)[C@H]6O)[C@H]5O)CC[C@]4(C)[C@H]3CC[C@]12C)C(C)C [PANDAROSIDE H] gave an Activity (L6) greater than 120 µM, an IC50 (Leishmania donovani [1]) of 46.7 µM and an IC50 (Plasmodium falciparum) of 22.8 µM. For the same compound, the IC50 (Trypanosoma cruzi) was greater than 120 µM, the IC50 [2] was 68.4 µM and the Activity [3] was “inactive”. For the same compound, the Activity [4] was “inactive” and the Activity [5] was “inactive”.
In the case of CC[C@@H](C(=O)C[C@@H](C)C1=C(O)C(=O)[C@@H]2[C@@H]3CC[C@H]4C[C@@H](O[C@@H]5O[C@H](C(=O)O)[C@@H](O[C@H]6O[C@H](C)[C@@H](O)[C@H](O)[C@@H]6O)[C@H](O)[C@H]5O)CC[C@]4(C)[C@H]3CC[C@]12C)C(C)C [PANDAROSIDE I], the Activity (L6) is reported as greater than 120 µM, the IC50 (Leishmania donovani [1]) is reported as 36 µM and the IC50 (Plasmodium falciparum) is reported as greater than 25 µM. The IC50 (Trypanosoma cruzi) was 70.8 µM, the IC50 [2] was 19.2 µM and the Activity [3] was “inactive”. The Activity [4] was “inactive” and the Activity [5] was “inactive”.
